Laboratory results from ChEMBL document CHEMBL1150666, “Antioxidant and free-radical scavenging activity of constituents of the leaves of Tachigalia paniculata” (J Nat Prod, 2002).

What was measured:
[1] = ABTS radical scavenging activity assessed as Trolox equivalent antioxidant capacity at 1 mM by spectrophotometry; type: physicochemical; settings: 1000 µM
How it was run: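 ABTS radical cation made from 7 mM ABTS with 2.45 mM potassium persulfate, kept dark at room temperature 12 h. Diluted in PBS pH 7.4 to A734 0.70 and equilibrated at 30 °C. Methanol sample solutions (0.3–2 mM) were added to diluted ABTS. Percent inhibition at 734 nm versus methanol blank, plotted against concentration relative to Trolox; three determinations.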

[2] = target: Xanthine dehydrogenase/oxidase (Homo sapiens, UniProt P47989); assay: Inhibition of xanthine oxidase-mediated formation of uric acid by spectrophotometry
Xanthine dehydrogenase/oxidase, sequence (P47989 whole entry): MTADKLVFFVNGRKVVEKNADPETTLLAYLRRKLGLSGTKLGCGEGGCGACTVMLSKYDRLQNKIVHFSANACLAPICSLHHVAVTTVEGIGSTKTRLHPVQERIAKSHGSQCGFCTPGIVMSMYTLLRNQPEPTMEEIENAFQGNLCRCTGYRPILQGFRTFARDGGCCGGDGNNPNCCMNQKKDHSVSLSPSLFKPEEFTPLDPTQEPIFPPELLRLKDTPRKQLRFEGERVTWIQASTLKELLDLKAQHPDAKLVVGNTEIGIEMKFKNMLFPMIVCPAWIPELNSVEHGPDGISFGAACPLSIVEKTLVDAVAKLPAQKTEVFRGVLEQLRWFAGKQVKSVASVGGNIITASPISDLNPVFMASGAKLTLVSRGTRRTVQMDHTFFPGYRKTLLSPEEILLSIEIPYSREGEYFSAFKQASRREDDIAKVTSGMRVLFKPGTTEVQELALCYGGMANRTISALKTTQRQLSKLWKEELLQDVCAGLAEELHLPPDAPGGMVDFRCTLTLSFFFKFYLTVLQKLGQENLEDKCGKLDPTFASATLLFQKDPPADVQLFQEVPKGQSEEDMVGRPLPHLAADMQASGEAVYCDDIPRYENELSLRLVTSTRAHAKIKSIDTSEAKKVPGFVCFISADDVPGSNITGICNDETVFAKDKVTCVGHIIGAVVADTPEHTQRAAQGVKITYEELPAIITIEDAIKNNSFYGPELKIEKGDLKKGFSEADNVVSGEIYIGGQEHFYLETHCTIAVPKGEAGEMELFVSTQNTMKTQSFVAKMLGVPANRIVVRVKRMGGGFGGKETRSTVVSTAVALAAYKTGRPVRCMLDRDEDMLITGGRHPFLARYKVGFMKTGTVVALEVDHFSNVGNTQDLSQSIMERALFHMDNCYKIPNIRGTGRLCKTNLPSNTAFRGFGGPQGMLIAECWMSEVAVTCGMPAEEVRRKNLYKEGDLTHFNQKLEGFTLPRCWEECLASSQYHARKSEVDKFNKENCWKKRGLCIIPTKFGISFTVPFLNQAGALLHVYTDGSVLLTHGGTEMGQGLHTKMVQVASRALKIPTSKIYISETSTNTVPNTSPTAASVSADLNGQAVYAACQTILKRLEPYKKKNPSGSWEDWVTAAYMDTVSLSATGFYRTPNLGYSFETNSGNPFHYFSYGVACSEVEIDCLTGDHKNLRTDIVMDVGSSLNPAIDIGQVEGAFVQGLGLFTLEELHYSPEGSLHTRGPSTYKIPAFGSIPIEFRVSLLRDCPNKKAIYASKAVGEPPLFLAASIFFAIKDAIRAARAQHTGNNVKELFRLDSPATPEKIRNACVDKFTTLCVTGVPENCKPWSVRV
How it was run: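 Xanthine 100 μM in 0.1 M phosphate buffer pH 7.8 with 0.04 units/mL XOD, incubated 10 min at room temperature. Compounds added at several concentrations before enzyme; IC50 from regression lines.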

| Structure (SMILES) | Activity [1] | IC50 [2] |
| --- | --- | --- |
| C[C@@H]1O[C@@H](OC[C@H]2O[C@@H](Oc3cc(O)c4c(=O)c(O)c(-c5cc(O)c(O)c(O)c5)oc4c3)[C@H](O)[C@@H](O)[C@@H]2O)[C@H](O)[C@H](O)[C@H]1O | 1.42 mM | 6.13 µM |
| O=c1c(O)c(-c2cc(O)c(O)c(O)c2)oc2cc(O[C@@H]3O[C@H](CO[C@@H]4O[C@H](CO)[C@@H](O)[C@H](O)[C@H]4O)[C@@H](O)[C@H](O)[C@H]3O)cc(O)c12 | 1.62 mM | 6.52 µM |
| O=c1c(O[C@@H]2O[C@H](CO)C(O)[C@H](O)[C@H]2O)c(-c2ccc(O)c(O)c2)oc2cc(O)cc(O)c12 (single isomer, unassigned) [ISOQUERCETIN] | 1.1 mM | 26.3 µM |
| O=C/C=C/c1ccc(O)c(O)c1 [CAFFEOYL ALDEHYDE] | 0.713 mM | 31.5 µM |
| COC(=O)c1cc(O)c(O)c(O)c1 [GALLIC ACID METHYL ESTER] | 1.154 mM | 15.5 µM |
| O=c1c(O[C@@H]2O[C@H](CO)[C@@H](O)[C@H](O)[C@H]2O)c(-c2ccc(O)c(O)c2)oc2cc(O)cc(O)c12 [ISOQUERCETIN] | 0.757 mM | > 50 µM |
| COc1ccc(C=O)cc1O [ISOVANILLIN] | 0.144 mM | > 50 µM |
| COC(=O)c1ccc(O)c(O)c1 [METHYL PROTOCATECHUATE] | 0.855 mM | 29.6 µM |
| COC(=O)c1ccc(O)cc1 [METHYLPARABEN] | 0.147 mM | > 50 µM |
| O=c1c(O)c(-c2ccc(O)c(O)c2)oc2cc(O)cc(O)c12 [QUERCETIN] | 2.6 mM |  |
| C[C@@H]1O[C@@H](Oc2c(-c3ccc(O)c(O)c3)oc3cc(O)cc(O)c3c2=O)[C@H](O)[C@H](O)[C@H]1O [QUERCITRIN] | 0.854 mM | 14.7 µM |
